Source: PubChem BioAssay (Broad Institute)
XiGFP reactiv = activators of inactive X chromosome reactivation, primary screen, imaging, XiGFP fibroblasts, GFP high-content imaging, set 2 | XiGFP mouse fibroblasts, % GFP-positive cells imaging, 3 d; cells co-treated with 5-aza-dC sensitizer; scaled so ellipticine positive control = 100% | activation, % at 7.58 µM | actives 0.055% (n = 360,000);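 active means mean normalized replicate activation at least 10% and every replicate at or above 10%; inconclusive means only one of the two criteria met; inactive means mean below 10% and not all replicates reach 10%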;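 further: 0% = median of on-plate neutral control wells and 100% = ellipticine 6 µM median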
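System: SV40-immortalized XiGFP fibroblast cells, line 68-5-11 / Incubation: 3-day compound exposure, then 15 min fixation at room temperature / Compound: single concentration per compound, delivered by pin transfer / Buffer or medium: DMEM plus 5-aza-dC sensitizer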
C2C12 statin = suppressors of statin myotoxicity in C2C12 myotubes, primary screen, cell-based, single point, plate reader; actives 0.78% (n = 330,000); C2C12 myotubes + simvastatin, ATP luminescence, 48 h; scaled: DMSO 0, geranylgeraniol control 100; AID 602340, 2012; rescue of ATP level, % at 7.49 µM;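 active means mean ATP rescue above about 67%, or every replicate alone reaching that limit, limit read from the data, passing the limit was not always enough; inconclusive means no clear call, values can overlap the other calls; inactive means mean under the limit and some replicate under it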;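 further: myotubes were challenged with 10 µM simvastatin during compound exposure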
DENV2 CPE rescue = inhibitors of DENV2 cytopathic effect, primary screen, cell-based, plate reader, single concentration; CPE inhibition, % at 9.99 µM; DENV2-infected cells, cytopathic effect rescue; actives 1.7% (n = 350,000); in the data active means CPE inhibition above about 20%, passing the limit was not always enough; inconclusive means no clear call, values can overlap the other calls; tested in BHK-21 cells;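 further: 0% = median of neutral control wells and 100% = median of positive control wells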
Cneo AK release = Cryptococcus neoformans cell lysis inducers, primary screen, AK release luminescence, single concentration. C. neoformans lysis, adenylate kinase release luminescence, 4 h; normalised: neutral wells 0, clomiphene wells 100. lysis activity, % at 15 µM. actives 0.2% (n = 360,000). AID 651654, 2012;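 active means mean lysis activity across replicates of at least 80%, whatever share of replicates individually reach that level; inactive means mean lysis activity below 80%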
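Test system: log-phase Cryptococcus neoformans yeast cells; Quantity: yeast cell density of 5 × 10^6 cells/mL; Buffer or medium: YPD; Doses: single compound concentration per well; Timing: 4 h at 37 °C static, read 1 h later; Measured by: AK luminescence; Read-out basis: lysis from increased AK signal; Control set: Clomiphene as positive control.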
Numbers without * were called inactive; ? = inconclusive; / = no result shown; ! = not active in a repeat. Hits are enriched below; roughly 2.1% of the tested compounds scored in any of these assays.

SMILES	XiGFP reactiv	C2C12 statin	DENV2 CPE rescue	Cneo AK release
C[C@@H]1CN([C@@H](C)CO)C(=O)Cc2cc(NC(=O)c3ccncc3)ccc2O[C@H]1CN(C)Cc1ccc(C(=O)Nc2ccccc2N)cc1	0	-8	72*	-1
COCC(=O)Nc1ccc2c(c1)C(=O)N(C)C[C@H](OC)[C@H](C)CN(C(=O)c1ccccn1)[C@@H](C)CO2	0	10	65*	-4
O=C(NCC[C@H]1CC[C@@H](NS(=O)(=O)c2ccc(F)cc2)[C@H](CO)O1)c1ccc2c(c1)OCO2	1	13	2	95*
C[C@@H]1CN([C@H](C)CO)C(=O)Cc2cc(NC(=O)Cn3cnnn3)ccc2O[C@H]1CN(C)C(=O)Nc1ccc2c(c1)OCO2	0	19	4	-5
COCCCNc1nc2c([nH]1)c(=O)[nH]c(=O)n2C	/	133*	/	0
C=CCNC(=O)c1cccn1-c1ccsc1C(=O)OC	/	91*	/	3
COc1ccc(NC(=O)N(C)C[C@@H]2Oc3ccc(NC(=O)Cn4cnnn4)cc3CC(=O)N([C@@H](C)CO)C[C@@H]2C)cc1	0	-2	-13	-2
COc1ccccc1NC(=S)NCC1CCCO1 (stereo not given)	0	/	0	2
CO[C@@H]1CN(C)C(=O)c2cc(NC(=O)c3ccccc3)ccc2OC[C@H](C)N(CC2CC2)C[C@@H]1C	0	14	/	-3
C[C@@H]1CN([C@H](C)CO)C(=O)c2cc(NC(=O)CCN3CCOCC3)ccc2O[C@H]1CN(C)C(=O)Nc1ccc(F)cc1	0	-5	?	0
C[C@H]1CN([C@@H](C)CO)S(=O)(=O)c2ccc(-c3ccc(C(=O)N(C)C)cc3)cc2O[C@@H]1CN(C)C(=O)Nc1ccccc1F	-2	1	4	0
COc1ccc(S(=O)(=O)Nc2ccc3c(c2)CC(=O)N([C@H](C)CO)C[C@@H](C)[C@H](CN(C)S(=O)(=O)c2ccc(F)cc2)O3)cc1	0	2	43*	1
COc1cc(OC)cc(C(=O)N2c3ccc(F)cc3CCC2C)c1 (stereo not given)	/	90*	/	0
CC(C)NC(=O)Nc1ccc2c(c1)C(=O)N([C@H](C)CO)C[C@H](C)[C@@H](CN(C)C(=O)c1ccccc1)OCCCC[C@H](C)O2	0	-1	48*	2
C[C@H](O)C#Cc1ccc2c(c1)O[C@H](CN(C)C(=O)CN(C)C)[C@@H](C)CN([C@H](C)CO)S2(=O)=O	1	-2	24*	0
C[C@@H]1CCCCO[C@H](CN(C)S(=O)(=O)c2cn(C)cn2)[C@H](C)CN([C@@H](C)CO)C(=O)c2cc(NS(=O)(=O)c3ccc(Cl)cc3)ccc2O1	0	/	-6	-4
COc1cccc(-c2cn(CC[C@H]3CC[C@H](NS(=O)(=O)Cc4ccccc4)[C@@H](CO)O3)nn2)c1	0	0	-2	1
CCC(=O)N1C[C@H](C)[C@H](OC)CN(C)C(=O)c2ccc(NC(=O)NC(C)C)cc2OC[C@H]1C	0	/	70*	/
C[C@H](CO)N1C[C@H](C)[C@H](CN(C)CC2CCCCC2)Oc2ncc(-c3ccc(F)cc3)cc2C1=O	0	-5	-5	-2
COc1ccc(NC(=O)Nc2ccc3c(c2)C(=O)N([C@@H](C)CO)C[C@@H](C)[C@@H](CN(C)CC2CCCCC2)OCCCC[C@H](C)O3)cc1	0	89*	?	1
COCC(=O)Nc1ccc2c(c1)[C@H]1C[C@@H](CC(=O)NCCc3ccccc3)O[C@@H](CO)[C@H]1O2	0	-4	2	0
COc1ccc([C@H]2C[C@@H](n3cc(C4CC4)nn3)[C@H](O)CN2Cc2cccs2)cc1	1	11	35*	0
COc1cccc(N=Nc2c(=O)[nH]n3c(=O)cc(C)[nH]c23)c1	/	94*	/	/
Cc1ccc(-c2csc(NC(=O)c3ccc([N+](=O)[O-])o3)n2)cc1	0	91*	-1	0
COc1cc(OC)cc(C(=O)NCCC(c2ccccc2)c2ccccc2)c1	0	6	45*	3
SMILES	XiGFP reactiv	C2C12 statin	DENV2 CPE rescue	Cneo AK release
C[C@H](CO)N1C[C@H](C)[C@@H](CN(C)Cc2ccncc2)Oc2c(NC(=O)c3cnccn3)cccc2C1=O	0	-21	-5	55
O=C(Nc1ccccc1F)N[C@@H]1CC[C@H](CCNS(=O)(=O)c2ccc(Cl)cc2)O[C@@H]1CO	0	6	-4	-2
Cc1noc(C)c1NC(=O)N(C)C[C@H]1Oc2ccc(NC(=O)NC(C)C)cc2CC(=O)N([C@H](C)CO)C[C@@H]1C	-1	-13	5	2
COc1cccc(-c2ccc(C3[C@H]4CNC[C@@H]3N4S(=O)(=O)c3cccc(Cl)c3)cc2)c1 (stereo not given in full)	0	/	-3	/
CCC1=C(OC(=O)N(CC)CC)N2C(=O)OC(=NCC(=O)OC)[C@]2(Cc2ccccc2)[C@H]2C1=CC[C@H]1C(=O)NC(=O)[C@H]12	0	7	23*	2
CC(C)(C)[C@H]1C=C(C(=O)N2CCOCC2)O[C@@H](OCc2ccc(CO)cc2)C1	0	1	36*!	0
CS(=O)(=O)N1CCC2CC1c1cc(-c3ccccc3)ccc12 (stereo not given)	0	-16	-3	5
C[C@@H]1CN([C@@H](C)CO)C(=O)Cc2cc(NC(=O)C3CC3)ccc2O[C@@H]1CN(C)Cc1ccc(Oc2ccccc2)cc1	0	-20	0	-1
O=C(Nc1ccc(F)cc1)N1C[C@H]2[C@@H](c3ccccc31)[C@@H](CO)N2Cc1ccccc1Cl	0	-25	30*	-5
C[C@H]1CN([C@@H](C)CO)S(=O)(=O)c2ccc(Br)cc2O[C@H]1CN(C)CC1CC1	0	31	4	1
C[C@H](CO)N1C[C@H](C)[C@@H](CN(C)Cc2ccc(Oc3ccccc3)cc2)Oc2ccc(NC(=O)Nc3ccccc3)cc2CC1=O	0	79*	18	1
CCN(CC)c1ccc2cc(-c3nnc(-c4ccccc4)o3)c(=O)oc2c1	/	-5	/	0
Cc1ccc(S(=O)(=O)N2CCCOC2CNC(=O)C(=O)NCc2ccc3c(c2)OCO3)cc1 (stereo not given)	0	6	5	-7
C[C@@H]1CN([C@H](C)CO)S(=O)(=O)c2ccc(C#Cc3ccc(F)cc3)cc2O[C@H]1CN(C)C(=O)NC1CCCC1	-1	-10	-13	82*
O=C(CN1CCOCC1)NCC[C@@H]1CC[C@@H](NC(=O)Nc2ccc(F)cc2)[C@@H](CO)O1	0	2	24*	0
CN1C(=O)c2cc(NC(=O)c3cccc(C(F)(F)F)c3)ccc2OC[C@H]2O[C@H](CC(=O)NCCN3CCCC3)CC[C@@H]21	0	-16	2	-2
CC(C)(C)S(=O)N1Cc2cc(C(=O)NCc3ccc4c(c3)OCO4)nc(-c3cccc(-c4cc5ccccc5o4)c3)c2[C@H]1CCO (stereo not given in full)	0	/	1	/
CCc1c(C2CC2)ncn1Cc1cccc(-c2ccccc2)c1	0	/	20*	/
